Active and inactive are the calls of the source. The calls are words filed in the database; no cut-off is given here.
Legend:
[1] = tested on: LN-229; assay: Cell cycle arrest in human LN229 cells assessed as cell accumulation at S phase at 10 uM incubated for 48 hrs by propidium iodide staining based flow cytometry analysis relative to control; type: functional
[2] = tested on: LN-229; assay: Cell cycle arrest in human LN229 cells assessed as cell accumulation at S phase at 10 uM incubated for 24 hrs by propidium iodide staining based flow cytometry analysis relative to control; type: functional
[3] = tested on: PC-3; assay: Antiproliferative activity against human PC3 cells assessed as reduction in cell viability at 10 uM incubated for 48 hrs by cell titer-glo assay; type: functional, cell-based
Outline: (§1)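 Cells plated and treated 24 h later with 10 µM compound for 48 h; viable cells quantified by CellTiter-Glo ATP luminescence. Expressed as percentage of viable cells relative to untreated; mean ± SD of three independent experiments, each in triplicate.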

[4] = tested on: LN-229; assay: Induction of cellular senescence in human LN229 cells assessed as wider cells at 10 uM incubated for 24 hrs by phase contrast microscopy; type: functional, cell-based
Outline: (§2)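 LN229 and PC3 cells, 12×10^4 per well in 6-well plates, treated with 10 µM compound for 24 h. Senescence-associated β-gal staining: fixed in 2% formaldehyde/0.2% glutaraldehyde for 10 min at RT, stained with 1 mg/mL X-gal at 37 °C for 24 h without CO2. Blue cells counted in at least 10 fields at 10x and given as percent of total; four independent experiments. Morphology viewed by phase contrast at ×100.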

[5] = tested on: LN-229; assay: Induction of cell morphological changes in human LN229 cells assessed as cell rounding at 10 uM incubated for 24 to 48 hrs by phase contrast microscopy; type: functional, cell-based
Outline: (§3)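 LN229 and PC3 cells exposed to 10 µM compound for the indicated time-points, then imaged live by phase-contrast microscopy for morphology.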

[6] = tested on: LN-229; assay: Induction of cellular senescence in human LN229 cells assessed as increase in nuclear size at 10 uM incubated for 24 hrs by phase contrast microscopy; type: functional, cell-based; outline: as §2
[7] = tested on: U-87 MG; assay: Cell cycle arrest in human U87MG cells assessed as increase in cell accumulation at G0/G1 phase at 10 uM incubated for 24 hrs by propidium iodide staining based flow cytometry analysis; type: functional; conditions: U-87MG ATCC
[8] = tested on: PC-3; assay: Inhibition of colony formation in human PC3 cells at 10 uM incubated for 4 hrs by crystal violet staining based colony counting method; type: functional, cell-based
Outline: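 LN229 and PC3 cells treated for 4 h with compound (10 µM) or with etoposide (30 µM positive control), washed, trypsinized and replated at 3000 cells per 60-mm plate. Colonies grown 7–10 days, fixed and stained with 0.5% crystal violet in 70% ethanol, and counted. Reported as percent of control; four independent experiments, each in duplicate.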

[9] = tested on: LN-229; assay: Induction of mitochondrial membrane potential loss in human LN229 cells at 10 uM measured upto 48 hrs by JC-1 staining based flow cytometry analysis; type: functional, cell-based
Outline: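 LN229 cells seeded at 5×10^5 cells/mL and adhered overnight, then given medium with 10 µM compound for the indicated time-points. Readout is mean FL3 (aggregate, 590 nm)/FL1 (monomer, 530 nm) fluorescence ratio; mean ± SD of three determinations.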

[10] = tested on: PC-3; assay: Induction of cellular senescence in human PC3 cells assessed as increase in beta-gal-positive cells at 10 uM incubated for 24 hrs by X-Gal staining based microscopic assay relative to control; type: functional; outline: as §2
[11] = tested on: LN-229; assay: Induction of cellular senescence in human LN229 cells assessed as cells with irregular shape at 10 uM incubated for 24 hrs by phase contrast microscopy; type: functional, cell-based; outline: as §2
[12] = tested on: PC-3; assay: Induction of apoptosis in human PC3 cells at 10 uM incubated for 24 to 48 hrs by annexin V-FITC and propidium iodide staining based flow cytometric analysis; type: functional, cell-based
[13] = tested on: U-87 MG; assay: Cell cycle arrest in human U87MG cells assessed as decrease in cell accumulation at G2 phase at 10 uM incubated for 24 hrs by propidium iodide staining based flow cytometry analysis; type: functional; conditions: U-87MG ATCC
[14] = tested on: LN-229; assay: Cell cycle arrest in human LN229 cells assessed as cell accumulation at G1 phase at 10 uM incubated for 48 hrs by propidium iodide staining based flow cytometry analysis relative to control; type: functional
[15] = species on record: Homo sapiens; assay: Antiproliferative activity against human SP53 cells assessed as reduction in cell viability at 10 uM incubated for 48 hrs by cell titer-glo assay; type: functional, cell-based; outline: as §1
[16] = tested on: PC-3; assay: Induction of cell morphological changes in human PC3 cells assessed as cell rounding at 10 uM incubated for 24 to 48 hrs by phase contrast microscopy; type: functional, cell-based; outline: as §3
[17] = tested on: LN-229; assay: Cell cycle arrest in human LN229 cells assessed as cell accumulation at G2/M phase at 10 uM incubated for 24 hrs by propidium iodide staining based flow cytometry analysis relative to control; type: functional
[18] = tested on: PC-3; assay: Induction of cellular senescence in human PC3 cells assessed as cells with irregular shape at 10 uM incubated for 24 hrs by phase contrast microscopy; type: functional, cell-based; outline: as §2
[19] = tested on: LN-229; assay: Antiproliferative activity against human LN229 cells assessed as reduction in cell viability at 10 uM incubated for 48 hrs in presence of Fe3+ ion by MTT assay; type: functional, cell-based
Outline: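 LN229 and PC3 cells plated, then 24 h later given 10 µM compound with or without 15 µM ZnCl2, CuCl2, FeCl2 or FeCl3 for 48 h. Medium replaced, MTT (12 mM solution) added for 4 h, formazan dissolved in DMSO, absorbance read at 540 nm. Percent viable versus untreated; mean ± SD of three experiments in triplicate.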

[20] = tested on: PC-3; assay: Cell cycle arrest in human PC3 cells assessed as cell accumulation at G2/M phase at 10 uM incubated for 48 hrs by propidium iodide staining based flow cytometry analysis relative to control; type: functional
[21] = tested on: JeKo-1; assay: Induction of apoptosis in human JeKo1 cells assessed as increase in caspase-3/7 activation at 10 uM incubated for 48 hrs by luminometric caspase-glo 3/7 assay; type: functional, cell-based
Outline: (§4)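 Cells in RPMI or DMEM with 10% heat-inactivated FBS and penicillin/streptomycin, 37 °C, 5% CO2, treated with 10 µM compound for 48 h. Caspase-3 and caspase-7 activity read by luminescent Caspase-Glo 3/7 assay, reported as fold induction over untreated cells; mean ± SD of three independent experiments, each in triplicate.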

[22] = tested on: MCF7; assay: Induction of apoptosis in human MCF7 cells assessed as increase in caspase-3/7 activation at 10 uM incubated for 48 hrs by luminometric caspase-glo 3/7 assay; type: functional, cell-based; outline: as §4
[23] = tested on: SW480; assay: Antiproliferative activity against human SW480 cells assessed as reduction in cell viability at 10 uM incubated for 48 hrs by cell titer-glo assay; type: functional, cell-based; outline: as §1
[24] = tested on: DNA; assay: Induction of DNA damage in human Z138 cells assessed as gammaH2AX phosphorylation at Ser139 residue at 10 uM incubated for 4 hrs by Flow cytometry analysis; type: cell-based
Outline: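 Z-138 and LN229 cells treated 4 h with 10 µM compound or 1 µM doxorubicin. Fixed in 3.7% formaldehyde on ice, permeabilized with 0.2% Triton X, stained with rabbit anti-pS139 H2A.X (1:400) and Alexa 555 secondary, then analysed by flow cytometry. Fold γH2AX fluorescence versus untreated; mean ± SD of three experiments.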

[25] = tested on: PC-3; assay: Induction of apoptosis in human PC3 cells assessed as increase in caspase-3/7 activation at 10 uM incubated for 48 hrs by luminometric caspase-glo 3/7 assay; type: functional, cell-based; outline: as §4
[26] = tested on: Jurkat; assay: Cell cycle arrest in human Jurkat cells assessed as decrease in cell accumulation at G2 phase at 10 uM incubated for 24 hrs by propidium iodide staining based flow cytometry analysis; type: functional

SMILES	Activity [1] [%]	Activity [2] [%]	Activity [3]	Activity [4]	Activity [5]	Activity [6]	Activity [7]	inhibition [8]	Activity [9]	Activity [10]	Activity [11]	Activity [12]	Activity [13]	Activity [14] [%]	Activity [15]	Activity [16]	Activity [17] [%]	Activity [18]	Activity [19]	Activity [20] [%]	other results
CN(CCNCc1ccccn1)CCNCc1ccccn1	13.5	15.6	Active	Active	Active	Active	Active	inactive	Active	Active	Active	Active	Active	66.1	Active	Active	22.1	Active	Active	16	Activity [21]: Active; Activity [22]: Active; Activity [23]: Active; Activity [24]: inactive; Activity [25]: Active; Activity [26]: Active
c1ccc(CNCCN(CCNCc2ccccn2)Cc2ccc3ccccc3c2)nc1	10.8	14.8	Active	Active	Active	Active	Active	inactive	Active	50%	Active	Active	Active	74.7	Active	Active	22.1	Active	Active	14.1	Activity [21]: Active; Activity [22]: Active; Activity [23]: Active; Activity [24]: inactive; Activity [25]: Active; Activity [26]: Active

Reference: ChEMBL document CHEMBL4376884, “Toward a Rational Design of Polyamine-Based Zinc-Chelating Agents for Cancer Therapies” (J Med Chem, 2020)
